According to ChEMBL document CHEMBL2311407, “Design and synthesis of diazatricyclodecane agonists of the G-protein-coupled receptor 119” (J Med Chem, 2013):

How the values were obtained:
[1] = Oral bioavailability in Sprague-Dawley rat at 3 mg/kg dosed as milled material in 0.5% methylcellulose; format: ADME, organism-based; conditions: in vivo
Outline: (§1)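 Rat po dosing of milled material (2−25 μm premilling, about 190 nm postmilling) suspended in 0.5% methylcellulose. Plasma concentrations are total drug. Data are mean ± SD of three animals. F is calculated from 1 mg/kg rat iv data.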

[2] = Half life in Beagle dog at 3 mg/kg, po administered as spray dried dispersion; format: ADME, organism-based, Canis lupus familiaris; parameters: dose 3 mg/kg, route oral; conditions: in vivo
Outline: (§2)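 Male beagle dogs were dosed po at 3 mg/kg, 0.6 mL/kg, as 25% spray dried dispersion in 20 mM Tris buffer with 0.5% methylcellulose + 0.5% HPMCAS-HF, pH 7.4. Plasma concentrations are total drug. Values are the mean of two animals. F is calculated against 1 mg/kg iv dog data.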

[3] = Oral bioavailability in Sprague-Dawley rat at 3 mg/kg administered as spray dried dispersion; format: ADME, organism-based; conditions: in vivo
Outline: (§3)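 Rats were dosed po at 0.6 mL/kg with a 25% amorphous spray dried dispersion (with HPMCAS-HF) in 20 mM Tris buffer with 0.5% methylcellulose + 0.5% HPMCAS-HF, pH 7.4. Plasma concentrations are total drug. Data are mean ± SD of three animals. F is based on 1 mg/kg rat iv data.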

[4] = AUC in Beagle dog at 1 mg/kg, iv; format: ADME, organism-based, Canis lupus familiaris; parameters: dose 1 mg/kg, route intravenous; conditions: plasma
Outline: (§4)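 Male beagle dogs received 1 mg/kg iv at 2 mL/kg in 5% dimethylacetamide/75% PEG200/20% (30% SBE-CD). Plasma concentrations are total drug. Values are the mean of two animals.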

[5] = AUC in Beagle dog at 10 mg/kg, po administered as spray dried dispersion; format: ADME, organism-based, Canis lupus familiaris; parameters: dose 10 mg/kg, route oral; conditions: plasma
Outline: (§5)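 Oral gavage in male beagle dogs at 10, 30 or 100 mg/kg, 5 mL/kg, as 25% spray dried dispersion in 20 mM Tris buffer in 0.5% methylcellulose and 0.5% HPMCAS-HF, pH 7.4. Plasma concentrations are total drug. Values are the mean of two animals. F is based on 1 mg/kg iv dog data.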

[6] = Tmax in Sprague-Dawley rat at 3 mg/kg, po dosing in 0.5% methylcellulose; format: ADME, organism-based; parameters: dose 3 mg/kg, route oral; conditions: in vivo
Outline: (§6)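 Rats were dosed orally at 3 mg/kg in 0.5% methylcellulose. Plasma concentrations are total drug. Data are mean ± SD of three animals. F is based on 1 mg/kg rat iv PK.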

[7] = AUC in Beagle dog at 3 mg/kg, po administered as spray dried dispersion; format: ADME, organism-based, Canis lupus familiaris; parameters: dose 3 mg/kg, route oral; conditions: plasma; outline: as §2
[8] = Volume of distribution at steady state in Beagle dog at 1 mg/kg, iv; format: ADME, organism-based, Canis lupus familiaris; parameters: dose 1 mg/kg, route intravenous; conditions: in vivo, read-out: Vdss
Outline: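 Male beagle dogs received 1 mg/kg iv at 2 mL/kg in 5% DMA/75% PEG200/20% (30% SBE-CD). Plasma concentrations are reported as total drug. Parameters are means from two animals.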

[9] = Oral bioavailability in Sprague-Dawley rat at 3 mg/kg administered in 0.5% methylcellulose; format: ADME, organism-based; conditions: in vivo; outline: as §6
[10] = Tmax in Sprague-Dawley rat at 30 mg/kg, po dosing of milled material in 0.5% methylcellulose; format: ADME, organism-based; parameters: dose 30 mg/kg, route oral; conditions: in vivo
Outline: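 Nanomilled material (about 190 nm after milling) was suspended in 0.5% methylcellulose and dosed orally to rats. Plasma concentrations are reported as total drug. Values are mean ± SD from three animals.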

[11] = Fraction unbound in Beagle dog plasma; format: ADME, cell-free, Canis lupus familiaris
[12] = Tmax in Beagle dog at 10 mg/kg, po administered as spray dried dispersion; format: ADME, organism-based, Canis lupus familiaris; parameters: dose 10 mg/kg, route oral; conditions: in vivo; outline: as §5
[13] = Tmax in Sprague-Dawley rat at 3 mg/kg, po administered as spray dried dispersion; format: ADME, organism-based; parameters: dose 3 mg/kg, route oral; conditions: in vivo; outline: as §3
[14] = AUC in Sprague-Dawley rat at 3 mg/kg, po administered as spray dried dispersion; format: ADME, organism-based; parameters: dose 3 mg/kg, route oral; conditions: plasma; outline: as §3
[15] = AUC in Sprague-Dawley rat at 3 mg/kg, po dosing in 0.5% methylcellulose; format: ADME, organism-based; parameters: dose 3 mg/kg, route oral; conditions: in vivo; outline: as §6
[16] = Clearance in Sprague-Dawley rat at 1 mg/kg, iv; format: ADME, organism-based; parameters: dose 1 mg/kg, route intravenous; conditions: in vivo
Outline: (§7)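 Rats received 1 mg/kg iv in 10% N-methylpyrrolidone and 90% of a 30% SBE-CD solution. Plasma concentrations are total drug. Data are mean ± SD of three animals.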

[17] = Fraction unbound in Sprague-Dawley rat plasma; format: ADME, cell-free
[18] = Oral bioavailability in Sprague-Dawley rat at 30 mg/kg administered as spray dried dispersion; format: ADME, organism-based; conditions: in vivo; outline: as §3
[19] = Tmax in Beagle dog at 30 mg/kg, po administered as spray dried dispersion; format: ADME, organism-based, Canis lupus familiaris; parameters: dose 30 mg/kg, route oral; conditions: in vivo; outline: as §5
[20] = Half life in Sprague-Dawley rat at 1 mg/kg, iv; format: ADME, organism-based; parameters: dose 1 mg/kg, route intravenous; conditions: in vivo; outline: as §7
[21] = Cmax in Sprague-Dawley rat at 3 mg/kg, po dosing in 0.5% methylcellulose; format: ADME, organism-based; parameters: dose 3 mg/kg, route oral; conditions: in vivo; outline: as §6
[22] = Oral bioavailability in Beagle dog at 10 mg/kg administered as spray dried dispersion; format: ADME, organism-based, Canis lupus familiaris; conditions: in vivo; outline: as §5
[23] = Cmax in Beagle dog at 30 mg/kg, po administered as spray dried dispersion; format: ADME, organism-based, Canis lupus familiaris; parameters: dose 30 mg/kg, route oral; conditions: in vivo; outline: as §5
[24] = AUC in Sprague-Dawley rat at 3 mg/kg, po dosing of milled material in 0.5% methylcellulose; format: ADME, organism-based; parameters: dose 3 mg/kg, route oral; conditions: in vivo; outline: as §1
[25] = Clearance in Beagle dog at 1 mg/kg, iv; format: ADME, organism-based, Canis lupus familiaris; parameters: dose 1 mg/kg, route intravenous; conditions: in vivo; outline: as §4
[26] = Volume of distribution at steady state in Sprague-Dawley rat at 1 mg/kg, iv; format: ADME, organism-based; parameters: dose 1 mg/kg, route intravenous; conditions: in vivo, read-out: Vdss
Outline: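 Rats received an iv dose of 1 mpk in a vehicle of 10% N-methylpyrrolidone and 90% SBE-CD solution prepared at 30%. Plasma concentrations are total drug. Values are mean ± SD from three animals.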

- bioavailability [1]: 78%
- half-life [2]: 20 h
- bioavailability [3]: > 100%
- AUC [4]: 4730 ng·h/mL
- AUC [5]: 41000 ng·h/mL
- Tmax [6]: 3 h
- AUC [7]: 8580 ng·h/mL
- Vd [8]: 3.7 L/kg
- bioavailability [9]: 7.6%
- Tmax [10]: 6 h
- fraction unbound [11]: 0.014
- Tmax [12]: 1 h
- Tmax [13]: 4.7 h
- AUC [14]: 6140 ng·h/mL
- AUC [15]: 312 ng·h/mL
- clearance [16]: 13.2 mL/min/kg
- fraction unbound [17]: 0.01
- bioavailability [18]: > 100%
- Tmax [19]: 1 h
- half-life [20]: 4.34 h
- Cmax [21]: 24.2 ng/mL
- bioavailability [22]: 87%
- Cmax [23]: 3750 ng/mL
- AUC [24]: 3180 ng·h/mL
- clearance [25]: 1.74 mL/min/kg
- Vd [26]: 3.96 L/kg
SMILES: Cc1c(Oc2ccc(-n3cnnn3)cc2F)ncnc1N1C2CC3CC1CC(C2)N3C(=O)OC1(C)CC1
